The values that follow come from ChEMBL document CHEMBL1148952, “A new ene-triyne antibiotic from the fungus Baeospora myosura” (2004).

Test [1] concerns Staphylococcus aureus. Briefly: Antimicrobial activity against methicillin-sensitive Staphylococcus aureus after 20 hrs in presence of 50% serum. Format: functional.
Test [2] deals with Staphylococcus aureus. Briefly: Antimicrobial activity against methicillin-resistant coagulase negative Staphylococcus aureus after 20 hrs. Format: functional. A digest of the protocol: (§1)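 Broth MIC determination in cation-adjusted Mueller-Hinton broth, inoculum 10^5 cfu/mL, incubated 35 °C for 20 h.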
Test [3] concerns Staphylococcus aureus. Briefly: Antimicrobial activity against methicillin-sensitive Staphylococcus aureus after 20 hrs. The test is classed as functional. A digest of the protocol: as §1
In test [4] the test system is Staphylococcus aureus. Briefly: Antimicrobial activity against methicillin-resistant Staphylococcus aureus after 20 hrs. The test is classed as functional. A digest of the protocol:
as §1

The subject of another test is Candida albicans. Kind of test: Antimicrobial activity against Candida albicans after 24 hrs. Format: functional. A digest of the protocol: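 Yeast MIC in RPMI 1640. Inoculum 10^3 cfu/mL, incubated 35 °C for 24 h. Compound supplied from a DMSO stock quantified by UV absorbance at 325 nm.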
The next test concerns Haemophilus influenzae. Briefly: Antimicrobial activity against Haemophilus influenzae after 20 hrs. Format: functional. A digest of the protocol:
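Haemophilus Test medium broth MIC. Inoculum 10^5 cfu/mL, incubated 35 °C for 20 h. Compound supplied from a DMSO stock quantified by UV absorbance at 325 nm.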

For test [5], the system named is coagulase-negative Staphylococcus. Briefly: Antimicrobial activity against methicillin-resistant coagulase negative Staphylococcus after 20 hrs.
In a further test the test system is Enterococcus faecalis. Kind of test: Antimicrobial activity against vancomycin-sensitive Enterococcus faecalis after 20 hrs. Format: functional. A digest of the protocol: (§2)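 Broth MIC in cation-adjusted Mueller-Hinton broth. Inoculum 10^5 cfu/mL, incubated 35 °C for 20 h. Test material was held as a DMSO stock, with concentration set by UV absorbance at 325 nm of a MeOH dilution (ε = 2 × 10^4 M-1 cm-1).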

Another test relates to Pseudomonas aeruginosa. Kind of test: Antimicrobial activity against Pseudomonas aeruginosa after 20 hrs. The test is classed as functional. A digest of the protocol:
as §2

For another test, the system named is Priestia megaterium. Briefly: Antimicrobial activity against Bacillus megaterium after 20 hrs. The test is classed as functional. A digest of the protocol:
as §2

The next test relates to Streptococcus pyogenes. Kind of test: Antimicrobial activity against Streptococcus pyogenes after 20 hrs. The test is classed as functional.
Another test concerns Escherichia coli. Briefly: Antimicrobial activity against Escherichia coli after 20 hrs. The test is classed as functional. A digest of the protocol: as §2
Test [6] deals with Streptococcus pneumoniae. Briefly: Antimicrobial activity against Streptococcus pneumoniae after 20 hrs. Format: functional. A digest of the protocol: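 MIC by broth dilution in cation-adjusted Mueller-Hinton broth with 2.5% lysed horse blood. Inoculum 10^5 cfu/mL, 35 °C for 20 h. DMSO stock quantified by UV absorbance at 325 nm.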
Test [7] deals with Streptococcus pneumoniae. Briefly: Antimicrobial activity against penicillin-resistant Streptococcus pneumoniae after 20 hrs. The test is classed as functional. A digest of the protocol:
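Broth MIC determination in cation-adjusted Mueller-Hinton broth supplemented with 2.5% lysed horse blood, inoculum 10^5 cfu/mL, incubated 35 °C for 20 h.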

In another test the test system is Klebsiella pneumoniae. Kind of test: Antimicrobial activity against Klebsiella pneumoniae after 20 hrs. The test is classed as functional. A digest of the protocol: as §2
In the next test the test system is Enterococcus faecium. Briefly: Antimicrobial activity against vancomycin-resistant Enterococcus faecium after 20 hrs. The test is classed as functional. A digest of the protocol:
as §1

Values after ≈ are worked out from the molar mass of the structure shown. Active and inactive are the calls of the source. The calls are words filed in the database; no cut-off is given here.

Turning to `CC(=O)Nc1ccc(C(=O)O)cc1`, the outcome in the test with Staphylococcus aureus [1], in the test with Staphylococcus aureus [2], in the test on Staphylococcus aureus [3] and in the test with Staphylococcus aureus [4] was inactive.
Regarding `CCCCCCCCC(=O)Nc1ccc(C(=O)O)cc1`, the outcome in the test with Staphylococcus aureus [1], in the test on Staphylococcus aureus [2], with Staphylococcus aureus [3] and with Staphylococcus aureus [4] was inactive.
For `C#CC#CC#C/C=C/C(=O)Nc1ccc(C(=O)O)cc1`, the MIC was > 32 µg/mL in the test on Candida albicans; 16 µg/mL in the test with Staphylococcus aureus [1]; 0.5 µg/mL (≈ 1.9 µM) against Haemophilus influenzae; 0.0005 µg/mL (≈ 0.0019 µM) in test [5]; 0.0005 µg/mL (≈ 0.0019 µM) in the test on Staphylococcus aureus [3]; 0.12 µg/mL (≈ 0.456 µM) in the test on Enterococcus faecalis. Also, the MIC was > 32 µg/mL against Pseudomonas aeruginosa; 4 µg/mL (≈ 15.2 µM) with Priestia megaterium; 0.008 µg/mL (≈ 0.0304 µM) in the test on Streptococcus pyogenes; 32 µg/mL (≈ 122 µM) in the test with Escherichia coli; 0.001 µg/mL (≈ 0.0038 µM) in the test on Staphylococcus aureus [4]; 8 µg/mL (≈ 30.4 µM) against Streptococcus pneumoniae [6]. Further, the MIC in the test on Streptococcus pneumoniae [7] is 16 µg/mL (≈ 60.8 µM); in the test with Klebsiella pneumoniae it was > 32 µg/mL; in the test with Enterococcus faecium it was 0.015 µg/mL (≈ 0.057 µM).
